The text below walks through data of ChEMBL document CHEMBL1821704, “Diarylheptanoids from Curcuma kwangsiensis and their inhibitory activity on nitric oxide production in lipopolysaccharide-activated macrophages” (Bioorg Med Chem Lett, 2011).

Structures are written as SMILES. Where only a bound is given, the exact number is not on record here.

The test system of series [1] is RAW264.7. The series can be described thus: Cytotoxicity against mouse RAW264.7 cells at 100 uM after 24 hrs by MTT assay. The series is classed as cell-based. Conditions: raw264.7, 24 h. A general note: Tetrazolium dyes change colour on reduction, which living cells bring about.
Series [2] has as its system RAW264.7. The series can be described thus: Inhibition of LPS-induced nitric oxide production in mouse RAW264.7 cells after 24 hrs by Griess reaction based spectrophotometry. It is filed as functional, cell-based. Conditions: RAW264.7, 24 h. The procedure, abridged: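 Cells plated at 1 × 10⁵ cells/well and stimulated with LPS, with or without compound, for 24 h at 37 °C. Nitrite was read at 550 nm against a sodium nitrite standard curve. Triplicate wells; mean SD of three independent experiments.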
(In general: The Griess reaction detects nitrite, a stable product of nitric oxide.)

For `O=C(CCc1ccc(O)cc1)C[C@@H](O)CCc1ccccc1`, the Activity result in the series on RAW264.7 [1] is listed as “Non-toxic”. The midpoint of inhibition in the series on RAW264.7 [2], the IC50, lay at 75.7 µM.
On the same counts, the results for `O=C(CCc1ccc(O)cc1)C[C@@H](O)CCc1ccc(O)c(O)c1` are “Non-toxic” and 82.8 µM.
In the same order, the values of `COc1cc(CCC(=O)C[C@@H](O)CCc2ccc(O)cc2)ccc1O` are “Non-toxic” and 37.5 µM.
In the same order, the values of `CC(=O)O[C@H](CCc1ccc(O)cc1)C[C@H](O)CCc1ccc(O)cc1` are “Non-toxic” and 32 µM.
Consider `CC(=O)O[C@H](CCc1ccc(O)c(O)c1)C[C@H](O)CCc1ccc(O)c(O)c1`, for which the Activity result in the series on RAW264.7 [1] was “Toxic”. Further, in the series with RAW264.7 [2], inhibition was half-maximal at 35.5 µM (IC50).
On the same counts, the results for `CC(=O)O[C@H](CCc1ccc(O)cc1)C[C@@H](CCc1ccc(O)c(O)c1)OC(C)=O` are “Non-toxic” and 10.7 µM.
For `CC(=O)O[C@@H](CCc1ccc(O)c(O)c1)C[C@@H](O)CCc1ccc(O)cc1`, the Activity entry in the series with RAW264.7 [1] is recorded as “Toxic”. Moreover, half-maximal inhibition with RAW264.7 [2] (IC50) was put at 9.52 µM.
Consider `CC(=O)O[C@H](CCc1ccc(O)c(O)c1)C[C@H](O)CCc1ccc(O)cc1`, for which the Activity result with RAW264.7 [1] is “Toxic”. It took 9.52 µM to reach half-maximal inhibition in the series on RAW264.7 [2] (IC50).
In the same order, the values of `CC(=O)O[C@H](CCc1ccc(O)c(O)c1)C[C@@H](CCc1ccc(O)c(O)c1)OC(C)=O` are “Toxic” and 7.98 µM.
On the same counts, the results for `Oc1ccc(CC[C@@H](O)C[C@@H](O)CCc2ccc(O)cc2)cc1` are “Non-toxic” and above 100 µM.
On the same counts, the results for `COc1cc(CCC(=O)C[C@@H](O)CCc2ccc(O)c(O)c2)ccc1O` are “Toxic” and 9.37 µM.
With `Oc1ccc(CC[C@@H](O)C[C@H](O)CCc2ccc(O)c(O)c2)cc1`, in the series on RAW264.7 [1], the Activity entry is given as “Non-toxic”. In addition, the IC50 (as a rule, the point on the concentration scale where inhibition reaches its midpoint) in the series on RAW264.7 [2] is 11.5 µM.
On to `COc1cc(CC[C@@H](O)C[C@H](O)CCc2ccc(O)c(O)c2)ccc1O`, for which, in the series with RAW264.7 [1], the Activity entry is on record as “Non-toxic”. Moreover, in the series with RAW264.7 [2], the half-inhibitory concentration (IC50) was 25.8 µM.
In the same order, the values of `Oc1ccc(CC[C@H](O)C[C@H](O)CCc2ccc(O)c(O)c2)cc1` (relative stereo) are “Toxic” and 3.13 µM.
`COc1cc(CC[C@@H](O)C[C@@H](O)CCc2ccc(O)cc2)ccc1O` (relative stereo): the Activity entry in the series on RAW264.7 [1] is “Non-toxic”. The IC50 with RAW264.7 [2] was determined as 2.81 µM.
In the same order, the values of `COc1cc(CC[C@@H](O)C[C@@H](O)CCc2ccc(O)cc2)cc(O)c1O` (relative stereo) are “Toxic” and 2.41 µM.
On the same counts, the results for `Oc1ccc(CC[C@@H](O)C[C@H](O)CCc2ccc(O)cc2)cc1` [(+)-HANNOKINOL] are “Non-toxic” and above 100 µM.
Regarding `C[C@]12CCC(=O)C=C1CC[C@@H]1[C@@H]2[C@@H](O)C[C@@]2(C)[C@H]1CC[C@]2(O)C(=O)CO` [HYDROCORTISONE], the Activity entry in the series on RAW264.7 [1] is recorded as “Non-toxic”.
Still for that read-out and setting: under `COc1ccc2c(c1)c(CC(=O)O)c(C)n2C(=O)c1ccc(Cl)cc1` [INDOMETHACIN] stands “Non-toxic”.
